What was measured:
[1] = biological target: T1, 11-beta-hydroxysteroid dehydrogenase 1 (Homo sapiens, UniProt P28845); assay: Inhibition of human 11beta-HSD1 expressed in Escherichia coli
[2] = biological target: T2, 11-beta-hydroxysteroid dehydrogenase type 2 (Homo sapiens, UniProt P80365); assay: Inhibition of human 11beta-HSD2
T2 sequence (P80365 whole entry): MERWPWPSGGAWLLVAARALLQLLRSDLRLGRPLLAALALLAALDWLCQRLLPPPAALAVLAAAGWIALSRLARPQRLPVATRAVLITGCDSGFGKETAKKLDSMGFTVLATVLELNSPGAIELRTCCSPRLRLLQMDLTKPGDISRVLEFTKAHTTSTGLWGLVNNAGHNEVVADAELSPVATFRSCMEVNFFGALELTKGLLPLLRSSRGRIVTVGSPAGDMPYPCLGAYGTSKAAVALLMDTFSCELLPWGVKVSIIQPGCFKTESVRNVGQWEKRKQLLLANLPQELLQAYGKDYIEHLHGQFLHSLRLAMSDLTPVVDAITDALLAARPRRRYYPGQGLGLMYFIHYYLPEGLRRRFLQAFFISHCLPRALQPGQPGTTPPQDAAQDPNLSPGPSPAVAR

[3] = biological target: 11-beta-hydroxysteroid dehydrogenase 1 (Mus musculus, UniProt P50172); assay: Inhibition of mouse 11beta-HSD1 expressed in Escherichia coli
Chain of 11-beta-hydroxysteroid dehydrogenase 1 (Mus musculus, UniProt P50172) (P50172 whole entry): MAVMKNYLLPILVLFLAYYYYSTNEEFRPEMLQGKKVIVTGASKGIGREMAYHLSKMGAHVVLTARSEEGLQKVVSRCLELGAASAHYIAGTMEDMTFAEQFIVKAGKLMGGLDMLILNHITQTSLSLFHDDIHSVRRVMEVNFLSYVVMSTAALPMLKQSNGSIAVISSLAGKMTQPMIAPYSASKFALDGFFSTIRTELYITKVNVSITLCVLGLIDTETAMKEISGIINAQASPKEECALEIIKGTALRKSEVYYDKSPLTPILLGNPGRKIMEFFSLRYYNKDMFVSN
Outline: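 Reductase-direction SPA. Total cortisone was 175 nM, including 75 nM ³H-cortisone, with NADPH cofactor in 50 mM Tris–HCl pH 7.2 and 1 mM EDTA. An NADPH regeneration system (1 mM G-6-P, 1 U/mL G-6-PDH) was included. Final enzyme was 0.015 mg/mL, keeping substrate consumption below 25%. The reaction ran 30 min at room temperature. ³H-cortisol was captured by anti-cortisol mAb and anti-mouse SPA beads, then scintillation-counted. IC50 came from % inhibition versus an uninhibited control, as the mean of two experiments.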

[4] = biological target: T3, 11-beta-hydroxysteroid dehydrogenase type 2 (Mus musculus, UniProt P51661); assay: Inhibition of mouse 11beta-HSD2
T3 sequence (P51661 whole entry): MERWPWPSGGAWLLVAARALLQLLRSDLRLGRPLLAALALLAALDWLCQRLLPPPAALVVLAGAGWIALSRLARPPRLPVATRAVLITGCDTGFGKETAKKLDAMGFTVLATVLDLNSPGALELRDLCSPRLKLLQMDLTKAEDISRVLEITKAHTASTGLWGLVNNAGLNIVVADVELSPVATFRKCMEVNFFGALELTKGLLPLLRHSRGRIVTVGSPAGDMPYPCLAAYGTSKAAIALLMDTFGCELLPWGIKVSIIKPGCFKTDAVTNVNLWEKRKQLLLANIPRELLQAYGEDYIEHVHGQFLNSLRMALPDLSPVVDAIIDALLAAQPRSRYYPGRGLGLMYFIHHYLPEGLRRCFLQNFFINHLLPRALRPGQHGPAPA

[5] = biological target: T1, 11-beta-hydroxysteroid dehydrogenase 1; assay: Inhibition of human 11beta-HSD1 expressed in HEK293 cells; format: cell-based
[6] = Stability in mouse liver microsomes after 30 min; format: ADME, Microsome; conditions: read-out: Stability
Outline: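 Compounds were incubated 30 min with mouse liver microsomes; the result is expressed as % parent remaining.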

[7] = biological target: 11-beta-hydroxysteroid dehydrogenase 1 (Mus musculus) (UniProt P50172); assay: Inhibition of DIO mouse liver 11beta-HSD1 at 30 mg/kg 7 hrs post dose; format: organism-based; set-up: dose 30 mg/kg
Chain of 11-beta-hydroxysteroid dehydrogenase 1 (Mus musculus) (P50172 whole entry, looked up): as the sequence (P50172 whole entry) above
Outline: (§1)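 DIO mice received one oral 30 mpk dose in 1% Tween 80 / 0.2% hydroxypropyl methylcellulose, 3 mice per point. Liver, epididymal fat and brain were excised at 7 or 16 h, weighed, minced in about 5 volumes PBS and given cortisone at 10 final. Incubation was at 37 °C, 5% CO₂: liver 20 min, fat and brain 3 h. Cortisol was read by LC-MS; % inhibition is versus the vehicle group.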

[8] = biological target: 11-beta-hydroxysteroid dehydrogenase 1 (Mus musculus) (UniProt P50172); assay: Inhibition of DIO mouse liver 11beta-HSD1 at 30 mg/kg 16 hrs post dose; format: organism-based; set-up: dose 30 mg/kg; outline: as §1
[9] = biological target: 11-beta-hydroxysteroid dehydrogenase 1 (Mus musculus) (UniProt P50172); assay: Inhibition of DIO mouse brain 11beta-HSD1 at 30 mg/kg 7 hrs post dose; format: organism-based; set-up: dose 30 mg/kg; outline: as §1
[10] = biological target: 11-beta-hydroxysteroid dehydrogenase 1 (Mus musculus) (UniProt P50172); assay: Inhibition of DIO mouse brain 11beta-HSD1 at 30 mg/kg 16 hrs post dose; format: organism-based; set-up: dose 30 mg/kg; outline: as §1
[11] = biological target: 11-beta-hydroxysteroid dehydrogenase 1 (Mus musculus) (UniProt P50172); assay: Inhibition of DIO mouse adipose tissue 11beta-HSD1 at 30 mg/kg 7 hrs post dose; format: organism-based; set-up: dose 30 mg/kg; outline: as §1
[12] = biological target: 11-beta-hydroxysteroid dehydrogenase 1 (Mus musculus) (UniProt P50172); assay: Inhibition of DIO mouse adipose tissue 11beta-HSD1 at 30 mg/kg 16 hrs post dose; format: organism-based; set-up: dose 30 mg/kg; outline: as §1
[13] = Plasma clearance in mouse at 10 mg/kg; format: ADME, organism-based; set-up: dose 10 mg/kg
Outline: (§2)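 Mouse PK: single 10 mg/kg doses given intravenously and orally; the parameters were calculated from these dosings.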

[14] = Half life in mouse plasma at 10 mg/kg; format: ADME, organism-based; set-up: dose 10 mg/kg; outline: as §2
[15] = Bioavailability in mouse plasma at 10 mg/kg; format: ADME, organism-based; outline: as §2

T1 sequence (P28845 whole entry): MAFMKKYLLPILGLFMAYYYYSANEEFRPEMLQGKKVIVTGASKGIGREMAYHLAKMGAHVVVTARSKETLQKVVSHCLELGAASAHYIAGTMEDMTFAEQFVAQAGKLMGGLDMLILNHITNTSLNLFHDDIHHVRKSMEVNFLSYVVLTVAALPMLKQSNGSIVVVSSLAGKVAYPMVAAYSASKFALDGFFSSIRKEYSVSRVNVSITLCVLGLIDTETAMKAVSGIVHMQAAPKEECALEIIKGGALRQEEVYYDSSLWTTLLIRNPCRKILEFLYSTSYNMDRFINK

Structure (SMILES)	IC50 [1]	IC50 [2]	IC50 [3]	IC50 [4]	IC50 [5]	remaining at 0.5 h [6]	inhibition [7]	inhibition [8]	inhibition [9]	inhibition [10]	inhibition [11]	inhibition [12]	clearance [13]	half-life [14]	bioavailability [15]
CC(C)(Oc1ccc(Cl)cc1)C(=O)N[C@H]1C2C[C@@H]3C[C@H]1C[C@@](Cc1nnn[nH]1)(C2)C3	0.041 µM	> 100 µM	0.087 µM	7 µM	0.119 µM	79%	62%	37%	11%	9%	17%	20%	20 mL/min/kg	2.3 h	39.7%
CC(C)(Oc1ccc(Cl)cc1)C(=O)N[C@H]1C2C[C@@H]3C[C@H]1C[C@@](CCC(=O)O)(C2)C3	–	–	0.074 µM	28 µM	–	78%	99%	93%	67%	18%	50%	23%	13.3 mL/min/kg	2.6 h	86.3%
CC(C)(Oc1ccc(Cl)cc1)C(=O)N[C@H]1C2C[C@@H]3C[C@H]1C[C@@](c1noc(=O)[nH]1)(C2)C3	–	–	0.101 µM	100 µM	–	–	–	–	–	–	–	–	–	–	–
CC(C)(Oc1ccc(Cl)cc1)C(=O)N[C@H]1C2C[C@@H]3C[C@H]1C[C@@](CC(=O)O)(C2)C3	–	–	0.092 µM	20.7 µM	–	94%	40%	0%	–	–	70%	35%	3.33 mL/min/kg	2 h	96.1%
CC(C)(Oc1ccc(Cl)cc1)C(=O)N[C@H]1C2C[C@@H]3C[C@H]1C[C@@](/C(N)=N/O)(C2)C3	–	–	0.026 µM	> 100 µM	–	64%	89%	84%	85%	79%	92%	67%	76.7 mL/min/kg	0.4 h	61.6%
CC(C)(Oc1ccc(Cl)cc1)C(=O)N[C@H]1C2C[C@@H]3C[C@H]1C[C@@](c1ncc[nH]1)(C2)C3	–	–	0.011 µM	–	–	3%	–	–	–	–	–	–	–	–	–
CC(C)(Oc1ccc(Cl)cc1)C(=O)N[C@H]1C2C[C@@H]3C[C@H]1C[C@@](c1ccno1)(C2)C3	–	–	0.071 µM	–	–	30%	–	–	–	–	–	–	–	–	–
CC(C)(Oc1ccc(Cl)cc1)C(=O)N[C@H]1C2C[C@@H]3C[C@H]1C[C@@](c1nc(C#N)c(N)o1)(C2)C3	0.146 µM	> 100 µM	0.205 µM	50 µM	0.306 µM	25%	–	–	–	–	–	–	–	–	–
CC(C)(Oc1ccc(Cl)cc1)C(=O)N[C@H]1C2C[C@@H]3C[C@H]1C[C@@](c1nnc(N)[nH]1)(C2)C3	–	–	0.053 µM	–	–	41%	–	–	–	–	–	–	–	–	–

Results, then the compound that gave them:

IC50 [1]	IC50 [2]	IC50 [3]	IC50 [4]	IC50 [5]	remaining at 0.5 h [6]	inhibition [7]	inhibition [8]	inhibition [9]	inhibition [10]	inhibition [11]	inhibition [12]	clearance [13]	half-life [14]	bioavailability [15]	Structure (SMILES)
0.029 µM	> 100 µM	0.31 µM	> 100 µM	0.246 µM	83%	–	–	–	–	–	–	–	–	–	CNc1ccc(C(C)(C)C(=O)N[C@H]2C3C[C@@H]4C[C@H]2C[C@@](CC(N)=O)(C3)C4)cn1
0.185 µM	> 100 µM	0.519 µM	> 100 µM	> 10 µM	–	–	–	–	–	–	–	–	–	–	CN1CCN(c2ccc(OC(C)(C)C(=O)N[C@H]3C4C[C@@H]5C[C@H]3C[C@@](CC(N)=O)(C4)C5)nc2)CC1
–	–	0.004 µM	> 100 µM	–	87%	57%	0%	–	–	47%	23%	–	–	–	CC(C)(Oc1ccc(Br)cn1)C(=O)N[C@H]1C2C[C@@H]3C[C@H]1C[C@@](CC(N)=O)(C2)C3
0.044 µM	> 100 µM	0.051 µM	> 100 µM	0.444 µM	89%	–	–	–	–	–	–	–	–	–	CC(C)(Oc1ccc(N2CCOCC2)cn1)C(=O)N[C@H]1C2C[C@@H]3C[C@H]1C[C@@](CC(N)=O)(C2)C3
0.005 µM	> 100 µM	0.011 µM	> 100 µM	0.038 µM	83%	–	–	–	–	–	–	–	–	–	CC(C)(Oc1ccc(-n2cccn2)cn1)C(=O)N[C@H]1C2C[C@@H]3C[C@H]1C[C@@](CC(N)=O)(C2)C3
0.014 µM	> 100 µM	0.065 µM	15 µM	0.165 µM	100%	–	–	–	–	–	–	–	–	–	CC(C)(C(=O)N[C@H]1C2C[C@@H]3C[C@H]1C[C@@](CC(N)=O)(C2)C3)c1ccc(C#N)cn1

From ChEMBL document CHEMBL1137283, “Synthesis and biological evaluation of heterocycle containing adamantane 11beta-HSD1 inhibitors” (Bioorg Med Chem Lett, 2006)
